Screening data (PubChem BioAssay)
L929 necroptosis: blocks zVAD induced death of L929 cells. viability rescue, % at 10 µM. hit rate 0.38% among 220,000. L929 zVAD necroptosis rescue, ATP luminescence, 24 h; with zVAD 60 µM. AID 1377;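 active = activation, scaled between plate controls, above about 75%, limit read from the data; inactive = activation under that limit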
Dynein cargo inh: dynein cargo transport inhibition. hit rate 0.47% among 220,000. z-score, hits read low. 3617.4 mouse cells, GR-EGFP nuclear translocation imaging; test concentration mostly 20 µM; stimulated with dexamethasone, 1 µM; hits give low values;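 active = plate z-score of nuclear minus cytoplasmic receptor signal below a set negative limit, without overly bright fluorescence or cell loss, cut at about -3.5 in these data, passing the limit was not always enough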;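 note: z-score of nuclear minus cytoplasmic ring GR-EGFP intensity difference per well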
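Buffer or medium: tetracycline-free induction medium containing charcoal-stripped FBS / Reagent: dexamethasone agonist, 1.0 µM final, for 30 min / Technique: automated 10x imaging of fixed Hoechst-stained cells / Times: induction 48 h, compound 1 h, agonist 30 min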
HSV replic up: HSV replication enhancement | maximum fold increase | hit rate 0.005% among 220,000 | HSV replication augmentation in cells, fold increase; in the data active = maximum fold increase above about 1.5; inconclusive = no clear call, values can overlap the other calls; tested in PC3 cells
Autophagy HCS: autophagy modulation, high-content screen; MEF GFP-LC3 puncta imaging; test concentration mostly 10 µM; calls only at 10 µM (by protocol); hit rate 0.98% among 190,000;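 active = percentage of spot-positive cells more than 3 SD above its plate mean, without a fluorescence outlier flag or 80% toxicity; inconclusive = no clear call, values can overlap the other calls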
TNF necrop inh: TNF-alpha cell death inhibition in Jurkat FADD-/- cells. Jurkat FADD-/- TNF necroptosis rescue, ATP luminescence, 24 h; 0 = TNF only, 100 = no-TNF cells. activation (protection from cell death), % at 10 µM. hit rate 0.068% among 220,000. AID 463075;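 active = activation, meaning protection from cell death, of at least 50% relative to plate controls; inactive = activation below 50%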;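 note: necroptosis triggered by 40 ng/mL TNF-alpha added together with compound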
Furin inhibitor: inhibitors of human furin | P09958 | purified furin, fluorogenic substrate cleavage | inhibition, % at 20 µM or 30 µM | hit rate 0.061% among 220,000; in the data active = inhibition above about 25%
Target sequence (P09958 108-714 limits assumed): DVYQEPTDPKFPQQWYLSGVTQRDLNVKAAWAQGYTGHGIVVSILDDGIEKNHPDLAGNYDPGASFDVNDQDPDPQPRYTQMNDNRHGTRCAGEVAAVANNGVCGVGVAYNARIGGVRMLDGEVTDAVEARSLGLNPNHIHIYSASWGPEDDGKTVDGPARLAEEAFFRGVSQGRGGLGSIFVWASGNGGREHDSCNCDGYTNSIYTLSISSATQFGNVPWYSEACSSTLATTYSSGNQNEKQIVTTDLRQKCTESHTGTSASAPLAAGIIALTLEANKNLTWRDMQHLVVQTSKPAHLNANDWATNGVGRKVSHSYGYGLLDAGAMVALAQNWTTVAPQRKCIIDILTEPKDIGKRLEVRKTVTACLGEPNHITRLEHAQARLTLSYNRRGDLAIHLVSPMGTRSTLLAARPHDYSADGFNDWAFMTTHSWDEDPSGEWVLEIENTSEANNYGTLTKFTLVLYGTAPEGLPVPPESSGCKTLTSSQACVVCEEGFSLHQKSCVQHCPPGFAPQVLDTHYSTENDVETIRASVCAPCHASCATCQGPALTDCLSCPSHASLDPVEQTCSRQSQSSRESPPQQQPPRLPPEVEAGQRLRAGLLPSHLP
A number is an active result; i = inactive; ? = inconclusive; nt = not tested or not shown; + = active, no number. Most compounds without a hit are left out; they make up all but 1.8% or so of the library.

SMILES | L929 necroptosis | Dynein cargo inh | HSV replic up | Autophagy HCS | TNF necrop inh | Furin inhibitor
COC(=O)[C@@]1(Cc2ccc(OC)cc2)[C@@H]2C(=CC(=O)[C@H]2CC(=O)C(=O)N(C)C)CN1C(=O)c1ccccc1 | i | -4.8 | i | i | i | i
COC(=O)[C@@]1(Cc2ccc(OC)cc2)[C@H]2c3cc(C(=O)N(C)C)n(C[C@H](O)CO)c3C[C@H]2CN1C(=O)c1ccccc1 | i | i | i | i | i | i
Cc1nc2ccccc2n1CC(=O)OCC(=O)NC1CC1 | i | i | i | + | i | i
CC/C(=N/Nc1ccccc1)c1cnnc(-c2ccccc2)n1 | i | i | i | + | i | i
COc1ccc(OC)c(N=c2oc3cc(O)ccc3cc2C(N)=O)c1 | i | i | i | i | i | i
CCC(C)c1ccc(NC(=S)NC(C)C2CCCO2)cc1 (stereo not given) | i | i | i | i | i | i
C=CCC(O)(CC=C)C(C)N (stereo not given) | i | i | i | i | i | i
COc1ccc(OC)c(N=c2ssnc2Cl)c1 | i | -4.74 | i | i | i | i
CCOC(=O)N1CCC(n2c(=S)[nH]c3cc(OCC)c(OCC)cc3c2=O)CC1 | i | i | i | + | i | i
CNC(=O)C1=C(C)NC(=S)NC1c1cc2c(cc1OC)CCCC2 (stereo not given) | i | i | i | i | i | i
N#CC(C#N)=C1C=CC=CN1/C(=C\c1ccccc1Cl)C(=O)c1ccccc1 | nt | -4.1 | i | i | i | i
COc1ccc(CN2CCN(C(=O)C3CCC(CNS(=O)(=O)c4ccc(C)cc4)CC3)CC2)c(OC)c1OC (stereo not given) | i | i | i | + | i | i
Cc1c2ccccc2nc2c(F)c(NC(C)C)c(F)c(F)c12 | i | i | ? | + | i | i
O=C1CCN(C(=O)CSc2ccc(Cl)cc2)N1 | i | i | i | i | i | i
CC1(C)CC(=O)C(C=Nc2cccnc2/N=C/C2=C(O)CC(C)(C)CC2=O)=C(O)C1 | i | i | i | i | i | 54.7
CCOC(=O)CC(NC(=O)c1cccc2c1C(=O)N(Cc1cccnc1)C2)c1ccc(OCC)c(OC)c1 (stereo not given) | i | i | i | i | i | i
Cc1c(NC(=O)C(C)N2C(=O)NC3(CCC(C)CC3)C2=O)c(=O)n(-c2ccccc2)n1C (stereo not given) | i | i | i | i | i | i
O=C(COC(=O)c1ccc[nH]c1=O)NCC1CCCO1 (stereo not given) | i | i | i | i | i | 30
CCCCN(C(=O)CSc1nnc(Nc2ccccc2)s1)c1c(N)n(CCC)c(=O)[nH]c1=O | i | i | nt | i | i | i
Cn1c(=O)[nH]c(=O)c2c1nc(N1CCOCC1)n2CCSc1nnnn1-c1ccccc1 | i | i | i | nt | i | i
COc1ccc(CNC(=O)/C=C/c2ccccc2[N+](=O)[O-])cc1 | i | i | i | i | i | i
COc1ccc(Nc2nc(-c3cccc([N+](=O)[O-])c3)nc3ccccc23)c(OC)c1 | i | i | i | i | i | i
CCOC(=O)c1cc2c(N)c(C(=O)c3cc(C#N)c(SC)nc3C)sc2nc1C | i | i | i | + | i | i
O=C(N/N=C\c1ccc(Cl)cc1Cl)c1sccc1-n1cccc1 | 88.5 | i | i | i | i | i
COc1ccc(S(=O)(=O)N2c3cc(Cl)ccc3Oc3nc4ccccc4nc32)cc1 | i | i | i | + | i | i
SMILES | L929 necroptosis | Dynein cargo inh | HSV replic up | Autophagy HCS | TNF necrop inh | Furin inhibitor
Clc1cccc(Cl)c1Cn1ccc(C2CC2)n1 | i | i | i | i | 97 | i
N#CC1=C(N)C(C#N)(C#N)[C@H](c2ccoc2)[C@H]2CN(Cc3ccccc3)CC=C12 | i | i | ? | + | i | i
CCOC(=O)N1CCN(C(=O)CCNS(=O)(=O)c2cc(Br)cnc2N)CC1 | 86 | i | i | i | i | i
CCOC(=O)c1ccc(NC(=O)N2CCOCC2)cc1 | i | i | i | i | i | i
Cc1cc(NC(=O)COC(=O)C2COc3ccccc3O2)no1 (stereo not given) | i | i | i | i | i | i
COC(=O)CNC(=S)NC(=O)c1ccc(C(C)(C)C)cc1 | i | i | i | i | i | i
CC(C)c1cc(C(=O)N2CCCC(CCC(=O)NCc3ccccc3F)C2)n(C)n1 (stereo not given) | i | i | i | i | i | i
COc1ccc(N2C(=O)CC(NCc3ccncc3)C2=O)cc1 (stereo not given) | i | i | i | i | i | i
COC(=O)c1ccc(CSc2nc(C)nc3c2c(=O)n(C)c(=O)n3C)o1 | i | i | i | i | i | i
CCC(=O)N(Cc1ccco1)c1nc(-c2ccc(OC)cc2)cs1 | i | i | i | i | i | i
COc1ccc(-c2nn(-c3ccccc3)cc2C(=O)N2c3ccc(C)cc3C3CN(C)CCC32)cc1 (stereo not given) | i | i | i | + | i | i
Cc1ccc(C(=O)CSc2nc(-c3ccccc3)ccc2C#N)cc1 | i | i | ? | + | i | i
CCC(CC)NC(=O)Nc1cccc(C)c1C | i | i | i | i | i | i
Cc1cc(C(F)(F)F)c(C#N)c(SCC(=O)Nc2nc3cc(Br)ccc3s2)n1 | i | i | ? | + | i | i
C=CCC(CC(O)COCCC)C(=O)NNC(=S)Nc1ccccc1 (stereo not given) | i | i | i | nt | i | i
Cn1c(NC(=O)Cc2cccc3ccccc23)cc(=O)n(C)c1=O | i | i | i | i | i | i
O=C(Nc1ccc2c(c1)OCCO2)c1cc(-c2ccccn2)nc2ccc(Br)cc12 | i | i | i | + | i | i
Nc1nc(-c2ccccc2)c(C(=O)Nc2ccccc2)s1 | i | i | i | i | i | i
Cc1cnc(NC(=O)C2COc3ccccc3O2)s1 (stereo not given) | i | i | i | i | 76 | i
c1ccc(CCNc2nc3ccccc3n3nnnc23)cc1 | i | i | nt | + | i | i
N=c1n(CCN2CCCCC2)c2ccccc2n1CC(O)COc1ccccc1 (stereo not given) | i | i | i | + | i | i
CCOc1cc(/C=N/NC(N)=S)cc(Br)c1OCc1ccccc1C | i | i | i | + | i | i
COCCn1c(SCC(=O)Nc2ccc(C)cc2C)nc2c(oc3ccccc32)c1=O | i | i | i | + | i | i
Cc1ccc(S(=O)(=O)N/N=C/c2ccccc2O)cc1[N+](=O)[O-] | i | i | i | + | i | i
O=C(c1ccco1)N1CCN(C2CC(=O)N(c3ccc4c(c3)OCO4)C2=O)CC1 (stereo not given) | i | i | i | i | i | 31.5
